{"data": "Measured values gathered from unrelated publications", "target": "Serine/threonine-protein kinase/endoribonuclease IRE1 (ERN1, Homo sapiens, UniProt O75460)"}
{"Compound": "CN(C)c1nccc(-c2cnn3ncccc23)n1", "test": "binding", "conditions": "1 µM", "remaining binding": "100%"}
{"Compound": "O=C(NCCCN1CCOCC1)c1ccc(Nc2nccc(-c3cc4ccccc4s3)n2)cc1", "test": "binding, competition with immobilised ligand", "conditions": "1 µM", "remaining binding": "52%"}
{"Compound": "C=CC(=O)N1CCC(C(=O)NCC(=O)N2CCN(c3nc(-c4cnc(N)nc4C(F)F)nc(N4CCOCC4)n3)CC2)CC1", "test": "binding, competition with immobilised ligand", "conditions": "1 µM", "remaining binding": "100%"}
{"Compound": "C[C@@H]1CCN(c2nccc(-c3cnn4ncccc34)n2)C1", "test": "binding", "conditions": "1 µM", "remaining binding": "100%"}
{"Compound": "COc1cnc(Nc2cccc(S(N)(=O)=O)c2)nc1N1CCN(c2ccccc2)CC1", "test": "binding, competition with immobilised ligand", "conditions": "1 µM", "remaining binding": "73%"}
{"Compound": "CN(CCCC(F)(F)F)c1nccc(-c2cnn3ncccc23)n1", "test": "binding", "conditions": "1 µM", "remaining binding": "97%"}
{"Compound": "CCCCN(CCCC)C(=O)CN1C[C@@H](c2cc(OC)c3c(c2)OCO3)[C@H](C(=O)O)[C@H]1CC(C)(C)CCC", "test": "cell-free assay, competition with immobilised ligand", "conditions": "1 µM", "remaining binding": "100%"}
{"Compound": "N[C@@H]1CCN(c2nccc(-c3cnn4ncccc34)n2)C1", "test": "binding", "conditions": "1 µM", "remaining binding": "100%"}
{"Compound": "O=C(c1ccc(Nc2nccc(-c3cc4ccccc4s3)n2)cc1)N1CCC(N2CCCC2)CC1", "test": "binding, competition with immobilised ligand", "conditions": "1 µM", "remaining binding": "41%"}
{"Compound": "FC(F)(F)Oc1cccc(-c2cnc3ccc(-c4ccncc4)nn23)c1", "test": "cell-free assay, competition with immobilised ligand", "conditions": "5 µM", "remaining binding": "79%"}
{"Compound": "CCC(=O)N[C@H]1CC[C@@H](C(=O)N(C)c2ccc(-c3nc4ccccc4o3)cc2)C1", "test": "cell-free assay, competition with immobilised ligand", "conditions": "1 µM", "remaining binding": "91%"}
{"Compound": "CN(c1nccc(-c2cnn3ncccc23)n1)C1CC1", "test": "binding", "conditions": "1 µM", "remaining binding": "100%"}
{"Compound": "O=C(NCc1ncc(C(F)(F)F)cc1Cl)c1ccc2c(c1)C1(CCS(=O)(=O)CC1)[C@@H](C1CC1)N2S(=O)(=O)c1ccc(F)cc1", "test": "cell-free assay, competition with immobilised ligand", "conditions": "1 µM", "remaining binding": "65%"}
{"Compound": "COc1ncc2cc3ccccc3nc2c1C#N", "test": "cell-free assay, competition with immobilised ligand", "conditions": "5 µM", "remaining binding": "93%"}
{"Compound": "CNC(=O)Nc1ccc2c(c1)CC[C@@]21OC(=O)N(CC(=O)N(Cc2ccc(F)cc2)[C@@H](C)C(F)(F)F)C1=O", "test": "cell-free assay, competition with immobilised ligand", "conditions": "1 µM", "remaining binding": "56%"}
{"Compound": "O=C(NCC1CCOCC1)c1n[nH]cc1NC(=O)c1c(F)cccc1F", "test": "binding, competition with immobilised ligand", "conditions": "1 µM", "remaining binding": "65%"}
{"Compound": "CS(=O)(=O)N1CCCC(NC(=O)[C@H](CCC2CCCCC2)NC(=O)c2ccc(CNc3ncnc4c3nnn4-c3ccccc3)cc2)C1 (stereo partly drawn)", "test": "cell-free assay, competition with immobilised ligand", "conditions": "0.1 µM", "remaining binding": "100%"}
{"Compound": "C[C@@H](c1ccc(-n2cnc3c(N)ncnc32)cc1)N1CCc2nn(C)c(Cc3ccccc3)c2C1=O", "test": "binding, competition with immobilised ligand", "conditions": "0.1 µM", "remaining binding": "72%"}
{"Compound": "O=C(NCCCN1CCOCC1)c1ccc(Nc2ncc(Cl)c(-c3ccc(Cl)s3)n2)cc1", "test": "binding, competition with immobilised ligand", "conditions": "1 µM", "remaining binding": "27%"}
{"Compound": "CC1CCCN1c1nccc(-c2cnn3ncccc23)n1 (stereo not drawn)", "test": "binding", "conditions": "1 µM", "remaining binding": "100%"}
{"Compound": "CN1CCN(c2cnc3c(C4CCN(C(=O)c5ccc(OC(F)(F)F)cc5N)CC4)ncnc3c2)CC1", "test": "cell-free assay, competition with immobilised ligand", "conditions": "1 µM", "remaining binding": "99%"}
